# Assay results: ChEMBL document CHEMBL1131227, “Hydroxyphthalocyanines as potential photodynamic agents for cancer therapy” (1998)
# Active and inactive are the calls of the source. The calls are words filed in the database; no cut-off is given here.
# How the values were obtained:
# EMT6 [1] = settings: Mus musculus
# EMT6 [2] = test: Drug dose required to kill 90% of cells(EMT-6 mammary tumor cell line) after 24 hr incubation with a fixed fluence of 2.4 J cm-2.; type: functional
# In short: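 EMT-6 mouse mammary tumour cells were grown in Waymouth's medium with 15% FBS. They were seeded at 15 × 10³ per well overnight, then given dye (Cremophor emulsion diluted in Waymouth 1% FBS) for 1 or 24 h at 37 °C. Cells were rinsed and refed, then exposed to red light (λ > 590 nm, 10 mW cm⁻²) to 2.4 J cm⁻². MTT was read at 595 nm the next day. Dye-free cells set 100% survival.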
# Mus musculus [3] = test: % EMT-6 tumor regression response induced in BALB/c mice after ZnPc and Photofrin-mediated photodynamic therapy (PDT) at a concentration of 2 umol/kg; type: functional
# In short: (§1)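 In male BALB/c mice (18–22 g), intradermal EMT-6 tumors on each hind thigh were grown 6–8 days to 3–5-mm diameter. Mice then received 1 or 2 μmol kg⁻¹ dye i.v. in Cremophor emulsion, with red-light exposure 24 h later. Scored as percent of animals showing complete tumor regression 3 weeks after PDT.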
# Mus musculus [4] = species: Mus musculus; settings: BALB/c, 2 umol/kg
# EMT6 [5] = test: Light dose required to kill 90% of cells(EMT-6 mammary tumor cell line) after 1 hr incubation with 1 uM concentration; type: functional, Mus musculus
# In short: (§2)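 EMT-6 cells were seeded at 15 × 10³ per well and incubated 1 or 24 h at 37 °C with 1 μM dye from Cremophor emulsion in Waymouth 1% FBS. They were rinsed, refed with 15% FBS, and given red light (10 mW cm⁻²) over 0.1–20 J cm⁻². After overnight incubation, viability was read by MTT (595 nm). LD₉₀ was extrapolated from survival curves, with eightfold replicates per light dose and at least three experiments.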
# EMT6 [6] = test: Light dose required to kill 90% of cells(EMT-6 mammary tumor cell line) after 24 hr incubation with 1 uM concentration; type: functional
# In short: as §2
# Mus musculus [7] = test: % EMT-6 tumor regression response induced in BALB/c mice after ZnPc and Photofrin-mediated photodynamic therapy (PDT) at a concentration of 1 uM/kg; type: functional
# In short: as §1
# Mus musculus [8] = test: % EMT-6 tumor edema response induced in BALB/c mice after ZnPc and Photofrin-mediated photodynamic therapy (PDT) at a concentration of 1 umol/kg; Important; type: functional, organism-based; settings: tested as the Zn salt or complex
# In short: (§3)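 Male BALB/c mice (18–22 g), shaved and depilated, bore EMT-6 tumors from intradermal injection of 2 × 10⁵ cells into each hind thigh. At 6–8 days (tumors 3–5-mm diameter, 2–3-mm thick), dye was given i.v. as a Cremophor emulsion (0.2 mL/20 g) at 1 or 2 μmol kg⁻¹. Red light followed 24 h later. Edema was scored 24 h after PDT as light (+), medium (++), important (+++) or extensive (++++).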
# Mus musculus [9] = test: % EMT-6 tumor necrosis response induced in BALB/c mice after ZnPc and Photofrin-mediated photodynamic therapy (PDT) at a concentration of 1 uM/kg; type: functional
# Mus musculus [10] = test: % EMT-6 tumor edema response induced in BALB/c mice after ZnPc and Photofrin-mediated photodynamic therapy (PDT) at a concentration of 2 umol/kg; Important; type: functional, organism-based; settings: tested as the Zn salt or complex
# In short: as §3
# Mus musculus [11] = test: % EMT-6 tumor edema response induced in BALB/c mice after ZnPc and Photofrin-mediated photodynamic therapy (PDT) at a concentration of 1 umol/kg; Light; type: functional, organism-based; settings: tested as the Zn salt or complex
# In short: as §3
# [12] = test system: V-79 (Cricetulus griseus); test: Drug dose required to kill 90% of cells after 1 hr incubation with a fixed fluence of 2.4 J cm-2. (assay with Chinese hamster V-79 fibroblasts)
# Mus musculus [13] = test: % EMT-6 tumor regression response induced in BALB/c mice after ZnPc and Photofrin-mediated photodynamic therapy (PDT) at a concentration of 10 uM/kg; type: functional
# Mus musculus [14] = test: % EMT-6 tumor necrosis response induced in BALB/c mice after ZnPc and Photofrin-mediated photodynamic therapy (PDT) at a concentration of 10 uM/kg; type: functional, organism-based; settings: tested as the Zn salt or complex
# Mus musculus [15] = test: % EMT-6 tumor edema response induced in BALB/c mice after ZnPc and Photofrin-mediated photodynamic therapy (PDT) at a concentration of 10 uM/kg; type: functional, organism-based; settings: tested as the Zn salt or complex
# Mus musculus [16] = test: % EMT-6 tumor edema response induced in BALB/c mice after ZnPc and Photofrin-mediated photodynamic therapy (PDT) at a concentration of 1 umol/kg; Extensive; type: functional, organism-based; settings: tested as the Zn salt or complex
# In short: as §3
# Mus musculus [17] = test: % EMT-6 tumor edema response induced in BALB/c mice after ZnPc and Photofrin-mediated photodynamic therapy (PDT) at a concentration of 2 umol/kg; Extensive; type: functional, organism-based; settings: tested as the Zn salt or complex
# In short: as §3
# [18] = Mus musculus, tested as the Zn salt or complex
SMILES,LC90 (EMT6 [2]; [18]),Tumor response (Mus musculus [3]) [%],LD90 (EMT6 [5]) [J cm**-2],LD90 (EMT6 [6]; [18]),LC90 (EMT6 [2]) [µM],LD90 (EMT6 [6]) [J cm**-2],Tumor response (Mus musculus [7]) [%],Tumor response (Mus musculus [9]) [%],other results
[Zn+2].c1ccc2c(c1)-c1nc-2nc2[n-]c(nc3nc(nc4[n-]c(n1)c1ccccc41)-c1ccccc1-3)c1ccccc21 [(PHTHALOCYANINATO)ZINC(II)],inactive,100,0.14,inactive,,,,,LC90 (EMT6 [1]): inactive; Tumor response (Mus musculus [4]): inactive
Oc1ccc2c(c1)-c1nc-2nc2[n-]c(nc3nc(nc4[n-]c(n1)c1ccccc41)-c1ccc(O)cc1-3)c1ccc(O)cc21.[Zn+2],,,19,,0.8,0.48,,,
Oc1cc2c(cc1O)-c1nc-2nc2[n-]c(nc3nc(nc4[n-]c(n1)c1ccccc41)-c1ccccc1-3)c1ccccc21.[Zn+2],,0,2.4,,0.3,0.25,25,62,Tumor response (Mus musculus [8]): Important; Tumor response (Mus musculus [10]): Important
Oc1ccc2c(c1)-c1nc-2nc2[n-]c(nc3nc(nc4[n-]c(n1)c1ccccc41)-c1ccccc1-3)c1ccc(O)cc21.[Zn+2],,75,7.5,,0.58,0.4,0,0,Tumor response (Mus musculus [11]): Light
Oc1ccc2c(c1)-c1nc-2nc2[n-]c(nc3nc(nc4[n-]c(n1)c1ccc(O)cc41)-c1ccc(O)cc1-3)c1ccc(O)cc21.[Zn+2],inactive,,,inactive,,,,,LC90 [12]: >100 µM; Tumor response (Mus musculus [13]): 0%; Tumor response (Mus musculus [14]): inactive; LD90 (EMT6 [5]; [18]): inactive; Activity (Mus musculus [15]): inactive
Oc1ccc2c(c1)-c1nc-2nc2[n-]c(nc3nc(nc4[n-]c(n1)c1ccccc41)-c1ccccc1-3)c1ccccc21.[Zn+2],,25,0.4,,0.12,0.15,12,100,Tumor response (Mus musculus [16]): Extensive; Tumor response (Mus musculus [17]): Extensive
